Source: ChEMBL document CHEMBL1133719, “Synthesis and preliminary biological evaluations of CC-1065 analogues: effects of different linkers and terminal amides on biological activity” (J Med Chem, 2000)

Assays:
Mus musculus [1] = organism: Mus musculus; assay: animal or person
Mus musculus [2] = organism: Mus musculus; assay: (§1) Hematological effects in female CDF1 mice at the dose of 30 mg, in white blood cells; format: functional
In short: (§2)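 Non-tumour-bearing female CDF1 mice, 10 per group. Drug was dissolved in DMSO, diluted in 30% DMSO/0.5% glucose, and given as a single ip dose on day 1. Blood was sampled on day 27 for WBC, platelet, RBC and MCHC measurements. Values are medians of 10 mice, with saline or vehicle controls.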

Mus musculus [3] = organism: Mus musculus; assay: (§3) Hematological effects in female CDF1 mice at the dose of […], in red blood cells
Mus musculus [4] = organism: Mus musculus; assay: Antitumor activity in mice bearing L1210 leukemia at a dose of 30 ug / kg; format: functional
In short: (§4)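 Female CDF1 mice, 10 per group, got 100 L1210 cells ip on day 0. Drug in DMSO was diluted with 30% DMSO in 0.5% glucose and dosed ip on days 1, 5 and 9. Long-term (60-day) survivors are given as percent of the group.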

[5] = Minimal drug concentration necessary to inhibit incorporation of [3H]thymidine in U937 Leukemia cells; format: functional, cell-based, Homo sapiens
Mus musculus [6] = organism: Mus musculus; assay: as §3; format: functional
In short: (§5)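 Non-tumor-bearing female CDF1 mice, 10 per group. Drugs were dissolved in DMSO, diluted in 30% DMSO/0.5% glucose, and given as a single ip dose on day 1 (doses per kg). Blood was sampled on day 27 for WBC, platelet, RBC and MCHC counts. Values are medians of 10 mice.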

Mus musculus [7] = organism: Mus musculus; assay: Hematological effects in female CDF1 mice at the dose of […], in platelets; format: functional
In short: as §5

Mus musculus [8] = organism: Mus musculus; assay: Mean corpuscular hemoglobin concentration (MCHC); format: functional
In short: as §2

Mus musculus [9] = assay: Antitumor activity in female CDF1 mice bearing L1210 Leukemia at the dose of 30 ug/kg and survivors (60-day) was expressed; format: functional
In short: as §4

Mus musculus [10] = organism: Mus musculus; assay: Hematological effects in female CDF1 mice, in red blood cells; format: functional
In short: as §5

Mus musculus [11] = organism: Mus musculus; assay: as §1; format: functional; remark: listed apart in the source
In short: as §5

Mus musculus [12] = organism: Mus musculus; assay: Hematological effects in female CDF1 mice, in platelets; format: functional
In short: as §5

Mus musculus [13] = organism: Mus musculus; assay: Hematological effects in female CDF1 mice at the dose of 30mg, in red blood cells; format: functional
In short: as §2

Mus musculus [14] = organism: Mus musculus; assay: Hematological effects in female CDF1 mice at the dose of 30 mg, in platelet cells; format: functional
In short: as §2

Mus musculus [15] = organism: Mus musculus; assay: Mean body weight change between days 1 and 10; format: functional
In short: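 Female BDF1 mice (4-6 weeks old, 8 per group) were inoculated ip with 10⁶ B16BL6 melanoma cells on day 0. Drugs in dimethylacetamide were diluted in DMA:Cremophor:water (1:5:44) and given ip at 0.1 mL on days 1, 5 and 9 (doses per kg). Read-outs were %ILS = (T/C − 1) × 100 on median survival of dying animals only, mean body weight change from day 1 to day 10 (g/mouse), and 90-day survivors.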

Mus musculus [16] = organism: Mus musculus; assay: Antitumor activity in mice bearing B16BL6 melanoma at a dose of 5(ug/mL); survivors for 90 days was reported; format: functional
In short: (§6)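 B16BL6 cells were cultured as monolayers, and 10⁶ cells were injected ip on day 0 into female BDF1 mice (4-6 weeks, 8 per group). Drug in dimethylacetamide was diluted in DMA/Cremophor/water (1:5:44) and 0.1 mL given ip on days 1, 5 and 9. %ILS came from median survival of dying animals; 90-day survivors were counted; mean weight change covered days 1-10.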

Mus musculus [17] = organism: Mus musculus; assay: Antitumor activity in mice bearing B16BL6 melanoma at a dose of 10(ug/mL); survivors for 90 days was reported; format: functional
In short: as §6

Mus musculus [18] = assay: Anti tumor activity was tested in mice and percent increase of life span at a dose of 70 ug/kg; format: functional
In short: (§7)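 Male BDF1 mice, 4-6 weeks old, 6 per group, were given 10⁵ L1210 cells ip on day 0. Drug in DMF was diluted in 30% DMSO/0.5% glucose and given ip on days 1, 5 and 9. %ILS = (T/C − 1) × 100 on median survival of dying animals only; 30-day survivors noted separately. Group weight change was taken from day 0 to the lowest-weight day.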

L1210 [19] = assay: Antitumor activity in mice bearing L1210 Leukemia at the dose of 30 ug/kg; survivors for 30 days was reported; format: functional, Mus musculus
L1210 [20] = assay: Antitumor activity was tested in Mice (bearing L1210 leukemia) and body weight change between days 0 and days 12 (when the animal weight was the lowest) was estimated at a dose of 42 ug/kg; format: functional, Mus musculus
In short: as §7

Mus musculus [21] = assay: Hematological effects in female CDF1 mice at the dose of 50ug/Kg, in white blood cells; format: functional
In short: as §2

Mus musculus [22] = assay: Antitumor activity was tested in mice and percent increase of life span at a dose of 25 ug/kg was reported; format: functional
[23] = Hematological effects in female CDF1 mice RBCs at the dose of 50ug/Kg, in red blood cells; format: functional, Mus musculus, Erythrocyte
In short: as §2

[24] = Hematological effects in female CDF1 mice platelet cells at the dose of 50ug/Kg, in platelets; format: functional, Mus musculus
In short: as §2

L1210 [25] = assay: Antitumor activity was tested in BDF1 male mice bearing L1210 Leukemia, at the dose of 70 ug/kg; activity expressed as 30-day survivors; format: functional, Mus musculus
In short: as §7

[26] = Compound was administered to non-tumor bearing female CDF1 mice to estimate Mean corpuscular hemoglobin concentration (MCHC); format: functional, Mus musculus
In short: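 Non-tumor-bearing female CDF1 mice, 10 per group, received one ip dose on day 1 (DMSO stock diluted in 30% DMSO/0.5% glucose). Blood was sampled on day 27 for hematology, including MCHC; values are medians of 10 mice.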

L1210 [27] = assay: Antitumor activity was tested in Mice (bearing L1210 leukemia) and body weight change between days 0 and days 12 (when the animal weight was the lowest) was estimated at a dose of 70 ug/kg; format: functional, Mus musculus
In short: as §7

Mus musculus [28] = assay: Anti tumor activity was tested in mice and percent increase of life span at a dose of 42 ug/kg; format: functional
In short: as §7

L1210 [29] = assay: Antitumor activity was tested in BDF1 male mice bearing L1210 Leukemia, at the dose of 42 ug/kg; survivors for 30 days was reported; format: functional, Mus musculus
In short: as §7

L1210 [30] = assay: Antitumor activity was tested in BDF1 male mice bearing L1210 Leukemia, at the dose of 25 ug/kg; survivors for 30 days was reported; format: functional, Mus musculus
In short: as §7

L1210 [31] = assay: Antitumor activity was tested in mice (bearing L1210 leukemia) and body weight change between days 0 and days 12 (when the animal weight was the lowest) was estimated at a dose of 25 ug/kg; format: functional, Mus musculus
In short: as §7

For `O=P1(N(CCCl)CCCl)NCCCO1` (configuration not stated) [CYCLOPHOSPHAMIDE ANHYDROUS], the ILS at 0.125 mg/kg (Mus musculus [1]) was 173%, the WBC (Mus musculus [2]) was 11.22 10e3 ul-1 and the RBC (Mus musculus [3]) was 7.67 10e6 ul-1.

`CCCC(=O)Nc1ccc2oc(C(=O)Nc3ccc4[nH]c(C(=O)N5CC(CCl)c6c5cc(O)c5ccccc65)cc4c3)cc2c1` (configuration not stated) showed a Survivors (Mus musculus [4]) of 20% and an IC50 [5] of 0.008 nM.

Work on `CC(=O)Nc1ccc2[nH]c(C(=O)N3CC(CCl)c4c3cc(O)c3ccccc43)cc2c1` (configuration not stated) yielded an IC50 [5] of 3 nM.

In the case of `CC(=O)O[C@H]1C(=O)[C@@]2(C)[C@H]([C@H](OC(=O)c3ccccc3)[C@]3(O)C[C@H](OC(=O)[C@H](O)[C@@H](NC(=O)c4ccccc4)c4ccccc4)C(C)=C1C3(C)C)[C@]1(OC(C)=O)CO[C@@H]1C[C@@H]2O` [PACLITAXEL], the RBC (Mus musculus [6]) is reported as 8.33 10e6 ul-1, the Platelet (Mus musculus [7]) is reported as 1.04 10e6 ul-1 and the MCHC (Mus musculus [8]) is reported as 36.5 g/dL. The WBC (Mus musculus [2]) was 13.4 10e3 ul-1 and the Survivors (Mus musculus [9]) was 0%.

With `CC(=O)Nc1ccc2[nH]c(/C=C/C(=O)N3CC(CCl)c4c3cc(O)c3ccccc43)cc2c1` (configuration not stated) the IC50 [5] was 0.9 nM.

For `CC(=O)Nc1ccc2oc(C(=O)Nc3ccc4[nH]c(C(=O)N5CC(CCl)c6c5cc(O)c5ccccc65)cc4c3)cc2c1` (configuration not stated), the IC50 [5] was 0.4 nM.

For `C[S+](C)[O-].OC[C@H]1O[C@H](O)[C@H](O)[C@@H](O)[C@@H]1O`, the RBC (Mus musculus [10]) was 8.5 10e6 ul-1, the WBC (Mus musculus [11]) was 12.85 10e3 ul-1 and the MCHC (Mus musculus [8]) was 34.45 g/dL. The Platelet (Mus musculus [12]) was 1.16 10e6 ul-1.

With `CS(=O)(=O)OCCCCOS(C)(=O)=O` [BUSULFAN] the WBC (Mus musculus [11]) was 7 10e3 ul-1, the RBC (Mus musculus [13]) was 8.45 10e6 ul-1 and the Platelet (Mus musculus [14]) was 0.71 10e6 ul-1.

In the case of `O=c1[nH]cc(F)c(=O)[nH]1` [FLUOROURACIL], the WBC (Mus musculus [11]) is reported as 12.4 10e3 ul-1, the RBC (Mus musculus [13]) is reported as 8.82 10e6 ul-1 and the MCHC (Mus musculus [8]) is reported as 35.4 g/dL. For the same molecule, the Platelet (Mus musculus [14]) was 1.24 10e6 ul-1.

`COc1cccc2c1C(=O)c1c(O)c3c(c(O)c1C2=O)C[C@@](O)(C(=O)CO)C[C@@H]3O[C@H]1C[C@H](N)[C@H](O)[C@H](C)O1` [DOXORUBICIN] showed a Weight (Mus musculus [15]) of 0.5 g, a No. of survivors (Mus musculus [16]) of 0 and a No. of survivors (Mus musculus [17]) of 2.

Work on `CC(=O)Nc1ccc2oc(C(=O)Nc3ccc4[nH]c(C(=O)N5CC6CC67C5=CC(=O)c5ccccc57)cc4c3)cc2c1` (configuration not stated) yielded an ILS at 0.07 mg/kg (Mus musculus [18]) of 93%, a No. of survivors (L1210 [19]) of 60 and a Weight change (L1210 [20]) of 18%. The WBC (Mus musculus [21]) was 13.95 10e3 ul-1, the ILS at 0.025 mg/kg (Mus musculus [22]) was 53% and the RBC [23] was 7.81 10e6 ul-1. For the same molecule, the Platelet [24] was 1.01 10e6 ul-1, the No. of survivors (L1210 [25]) was 0 and the IC50 [5] was 0.2 nM. The MCHC [26] was 35.5 g/dL, the Weight change (L1210 [27]) was -15% and the ILS at 0.042 mg/kg (Mus musculus [28]) was 80%. It also gave a No. of survivors (L1210 [29]) of 1, a No. of survivors (L1210 [30]) of 0 and a Weight change (L1210 [31]) of 23%.
